Only a selection was taken, and hits are over-represented in it overall.
PGC1a Ac signal: compounds raising PGC1a acetylation signal, primary screen, PGC1a modulator project, cell-based, U2OS, AlphaScreen, signal-increasing mode; hit rate 0.21% among 350,000; overnight; AID 651723, 2012; activation, % at 15.6 µM;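 active = every replicate reaching activation of at least 50%, whatever the mean replicate activation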;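 note: hits raise the AlphaScreen acetylation signal above neutral controls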
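System: Flag-PGC1a/GCN5 U2OS cells | Quantity: 7000 cells/well | Times: Overnight compound treatment, 37 °C | Measured by: AlphaScreen proximity luminescence, anti-acetyl-lysine antibody | Dosing: One concentration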
The depositor's hits bear a star.

Results for COc1ccc(-c2onc(C)c2-c2ccc(C(=O)OC(C)C)o2)c(O)c1 ?
PGC1a Ac signal: -74.1

What do the screens show for `Cn1c(SC2=CS(=O)(=O)c3ccccc32)nc2ccccc21`?
PGC1a Ac signal: 259.8*

What do the screens show for `COc1ccc(-n2c(=O)c3c4c(sc3n3c(=S)[nH]nc23)CCC4)cc1`?
PGC1a Ac signal: 234.3*

What do the screens show for `CCSc1nnc(NC(=O)CSC2=NCCS2)s1`?
PGC1a Ac signal: -94.3

What do the screens show for `Cc1nc2ccccc2nc(C)c1=NO`?
PGC1a Ac signal: -47.8

What do the screens show for `COc1cccc(CN2C[C@@H]3N[C@H](C2)C3c2ccc(-c3ccccc3OC)cc2)c1` (stereo partly specified)?
PGC1a Ac signal: 57.9*

Results for Cc1ccc(NC(=O)c2ccc(NCC3CCCO3)c([N+](=O)[O-])c2)cc1Cl (stereo unspecified) ?
PGC1a Ac signal: -43.3

Results for CCc1oc2c(C)c(O)ccc2c(=O)c1-c1ccc2ccccc2n1 ?
PGC1a Ac signal: -48.5

Results for Cc1cccc(-c2ccc(C3[C@@H]4CN(Cc5cccc(F)c5)C[C@H]3N4)cc2)c1 (stereo partly specified) ?
PGC1a Ac signal: 59.4*

Results for OC[C@@H]1[C@H](c2ccc(C#CC3CCCC3)cc2)[C@H]2CN(CCC(F)(F)F)CCCCN12 ?
PGC1a Ac signal: -80.5

Results for COc1ccc(NC(=O)N(C)C[C@@H]2OCCCC[C@@H](C)Oc3ccc(NC(=O)Cc4ccccc4)cc3C(=O)N([C@H](C)CO)C[C@@H]2C)cc1 ?
PGC1a Ac signal: -51.2

How did CC(C)CCCCCCCCCCCCC(=O)NCC(=O)NC1C(C)OC(Nc2ncnc3nc[nH]c23)C(O)C1O (stereo unspecified) do in these assays?
PGC1a Ac signal: -70.9

Results for O=S(=O)(c1cnccc1N1CCN(/N=C/c2ccccc2)CC1)N1CCCCC1 ?
PGC1a Ac signal: -57.0

How did CCOc1ccc(/C=C/C(=O)Oc2ccccc2)cc1 do in these assays?
PGC1a Ac signal: 154.0*

Results for C[C@@H]1CN([C@@H](C)CO)S(=O)(=O)c2ccc(-c3ccc(C#N)cc3)cc2O[C@H]1CN(C)C(=O)CN(C)C ?
PGC1a Ac signal: -40.8

How did Cc1cc(C)c2c(=O)[nH]n(C3CCCCCC3)c2n1 do in these assays?
PGC1a Ac signal: -87.9

How did N#C/C(=C(/O)c1cc2ccccc2o1)c1nc2ccccc2s1 do in these assays?
PGC1a Ac signal: -43.8

How did CCOc1ccc2nc(NCCCNC(=O)c3cc(OC)c(OC)c(OC)c3)c(C#N)cc2c1 do in these assays?
PGC1a Ac signal: -41.8

Results for Cc1[nH]c2ccccc2c1/C=N/Nc1nc2ccccc2[nH]1 ?
PGC1a Ac signal: 79.5*

How did C[C@@H]1CN([C@H](C)CO)C(=O)c2cccc(NC(=O)c3nc4ccccc4s3)c2O[C@@H]1CN(C)C(=O)Nc1ccc(F)cc1 do in these assays?
PGC1a Ac signal: -45.9

How did O=C1NC(=S)S/C1=C\C=C\c1ccc([N+](=O)[O-])o1 do in these assays?
PGC1a Ac signal: 72.6*

Results for C[C@@H]1CCCCO[C@H](CN(C)C(=O)NC2CCCCC2)[C@@H](C)CN([C@@H](C)CO)C(=O)c2cc(NC(=O)NC3CCCCC3)ccc2O1 ?
PGC1a Ac signal: -44.8

Results for COc1ccccc1-c1ccc([C@@H]2[C@H](CO)N(C(C)=O)C23CN(C(C)=O)C3)cc1 ?
PGC1a Ac signal: -58.2

How did CCOC(=O)C1=C(C)NC(=O)NC1c1ccccc1Cl (stereo unspecified) do in these assays?
PGC1a Ac signal: 57.3*

How did CCN(CC)CCNC(=O)c1ccc2c(c1NCCO)C(=O)c1ccccc1C2=O do in these assays?
PGC1a Ac signal: -91.6

How did CCCC1S/C(=N/N=C/c2ccc(C)cc2)N(Cc2ccc(OC)cc2)C1=O (stereo unspecified) do in these assays?
PGC1a Ac signal: -40.5

How did C[C@@H]1CN([C@@H](C)CO)C(=O)CCCn2nncc2CO[C@@H]1CN(C)C(=O)NC1CCCCC1 do in these assays?
PGC1a Ac signal: -51.5

Results for CCCCC(C(=O)O)C(C)CC(=O)Nc1nncs1 (stereo unspecified) ?
PGC1a Ac signal: -44.9

Results for COc1ccc([N+](=O)[O-])cc1NCc1ccccc1 ?
PGC1a Ac signal: 83.6*

How did COc1cc(Cn2c(N)c(C#N)c3nc4ccccc4nc32)cc(OC)c1 do in these assays?
PGC1a Ac signal: 51.6*

Results for O=C(CC1CC1)N[C@H]1CC[C@@H](CCNS(=O)(=O)c2ccc(Cl)cc2)O[C@@H]1CO ?
PGC1a Ac signal: -67.0

What do the screens show for `C[C@@H]1CN([C@@H](C)CO)C(=O)c2c(c3ccccc3n2C)-c2ccccc2CO[C@@H]1CN(C)C(=O)c1cc(Cl)cc(Cl)c1`?
PGC1a Ac signal: 95.6*

How did C[C@H]1CN([C@@H](C)CO)C(=O)c2cccc(NC(=O)C3CCCCC3)c2O[C@H]1CN(C)Cc1ccc(C(=O)Nc2ccccc2N)cc1 do in these assays?
PGC1a Ac signal: 173.2*

How did CC(C)CC#Cc1cnc2c(c1)C(=O)N([C@@H](C)CO)C[C@@H](C)[C@H](CN(C)C(=O)c1ccccc1)O2 do in these assays?
PGC1a Ac signal: -49.2

Results for Cc1ccc(Nc2nc(-c3c(C)nc4ccccn34)cs2)cc1 ?
PGC1a Ac signal: 121.3*
